Consider 54 sequences from the array DNA melting data of Ke et al. (doi:10.1101/2024.01.08.574731).

Series [1] is described as follows: folding enthalpy; higher = less favourable; fluorescence melt of hairpins on a sequencing array, two-state fit. The settings on record: sodium 0.088 M. In short, it runs like this:
(§1)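 Folding enthalpy and melting temperature were estimated with bootstrapped two-state fits and combined across four replicates by inverse-variance weighting, with fitted temperatures raised by 9.35 °C to match UV melts. The data were Cy3 fluorescence of library hairpins, with annealed Cy3 and quencher oligos, on a sequenced MiSeq flow cell in 50 mM Na-HEPES pH 8.0, 25 mM NaCl, imaged in 2.5 °C steps up to 60 °C and normalised to pre-quench Cy3 and control constructs.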

Series [2] is described as follows: melting temperature; fluorescence melt of hairpins on a sequencing array, two-state fit, raised by 9.35 °C to match UV melts. The settings on record: sodium 0.088 M. In short, it runs like this:
as §1

On to GGCGAGCGAAAGCTGGCC (((.(((....))).))), for which, in series [1], the folding enthalpy is -34.6 kcal/mol. Besides, in series [2], the Tm stood at 68 °C.
Taken in the same sequence, the figures for GGCGATACGAAAGTAGCC (((..(((....)))))) were -23.3 kcal/mol and 49.5 °C.
In the same order, the values of GGCGATCGAAAGATGCC (((.(((....)))))) are -37.8 kcal/mol and 55 °C.
GGCGATGGAAACATCGTC (.(((((....))))).): in series [1], the folding enthalpy is -45.8 kcal/mol. In series [2], the Tm worked out at 56.5 °C.
In the same order, the values of GGCGCAGCGAAAGCTGCC (((..(((....)))))) are -6.91 kcal/mol and 52.6 °C.
Taken in the same sequence, the figures for GGCGCAGGAAACCGCACC ((.((.(....).)).)) were -27.5 kcal/mol and 39 °C.
In the same order, the values of GGCGCCCCGAAAGGGGCC (((..(((....)))))) are -7.09 kcal/mol and 58.6 °C.
Consider GGCGCCGAAAGGCAAGCC ((((((....)))..))), for which the folding enthalpy in series [1] was -21.7 kcal/mol. Moreover, the Tm in series [2] amounted to 63.8 °C.
Taken in the same sequence, the figures for GGCGCCGAAAGGCCGGCC ((((((....)))..))) were -17.2 kcal/mol and 58.7 °C.
As for GGCGCCGAAAGGCGGGCC ((((((....)))..))), the folding enthalpy in series [1] was -9.79 kcal/mol. Further, the Tm in series [2] turned out to be 60.4 °C.
Regarding GGCGCGGGAAACCGCACC ((.((((....)))).)), the folding enthalpy in series [1] is -22.4 kcal/mol. For the same sequence, the Tm in series [2] is 61.7 °C.
In the same order, the values of GGCGCTCGAAAGAGGCC (((.(((....)))))) are -40.1 kcal/mol and 57.5 °C.
In the same order, the values of GGCGCTGGAAACGGTGCC (((.(.(....).).))) are -31.2 kcal/mol and 52.7 °C.
Taken in the same sequence, the figures for GGCGGATCGAAAGATGCC (((..(((....)))))) were -22.7 kcal/mol and 46.1 °C.
Consider GGCGGCGAAAGCCAAGCC ((((((....)))..))), for which, in series [1], the folding enthalpy was -25.5 kcal/mol. Besides, the Tm in series [2] was 63.9 °C.
Taken in the same sequence, the figures for GGCGGCGAAAGCCTGGCC ((((((....)))..))) were -19.9 kcal/mol and 61.8 °C.
For the sequence GGCGGCGGAAACACCGCC (((((.(....).))))), the folding enthalpy in series [1] was -21.9 kcal/mol. In addition, the Tm in series [2] stood at 65.2 °C.
As to GGCGGTCGAAAGACAGCC (((.(((....))).))), the folding enthalpy in series [1] is -35 kcal/mol. In series [2], the Tm is 67.7 °C.
Taken in the same sequence, the figures for GGCGGTGGAAACACCACC ((.((((....)))).)) were -27.5 kcal/mol and 53 °C.
As to GGCGGTTCGAAAGAAGCC (((..(((....)))))), the folding enthalpy in series [1] was -16.6 kcal/mol. In series [2], the Tm is 41 °C.
GGCGTACGAAAGTAAGCC (((.(((....))).))): in series [1], the folding enthalpy was -35.1 kcal/mol. For the same sequence, the Tm in series [2] was found to be 59.3 °C.
Taken in the same sequence, the figures for GGCGTAGAAATACGCC ((((((....)))))) were -37.5 kcal/mol and 66.1 °C.
Taken in the same sequence, the figures for GGCGTAGGAAACTGTGCC (((..((....))..))) were -27 kcal/mol and 39.4 °C.
Taken in the same sequence, the figures for GGCGTCGAAAGACCGCC ((((((....))).))) were -34.5 kcal/mol and 60.5 °C.
For GGCGTCGAAAGACGGGCC ((((((....)))..))), the folding enthalpy in series [1] is -12.7 kcal/mol. The Tm in series [2] is 52 °C.
Taken in the same sequence, the figures for GGCGTCGGAAACGACACC ((.((((....)))).)) were -30.1 kcal/mol and 53.9 °C.
In the same order, the values of GGCGTGGCGAAAGCCGCC (((..(((....)))))) are -16.4 kcal/mol and 66.7 °C.
In the case of GGCGTGGGAAACCATGCC (((.(((....))).))), the folding enthalpy in series [1] is -44.5 kcal/mol. The Tm in series [2] worked out at 61.4 °C.
Taken in the same sequence, the figures for GGCGTGGGAAACCGCGTC (.((.((....)).)).) were -27.4 kcal/mol and 52.2 °C.
Taken in the same sequence, the figures for GGCGTGTCGAAAGACGCC (((..(((....)))))) were -23.6 kcal/mol and 58.7 °C.
In the same order, the values of GGCGTTCGAAAGAAAGCC (((.(((....))).))) are -34.1 kcal/mol and 56.8 °C.
As for GGCTAAGGAAACTTAGTC (.(((((....))))).), the folding enthalpy in series [1] is -36.7 kcal/mol. Also, the Tm in series [2] came out at 42.4 °C.
In the same order, the values of GGCTACCGAAAGGTTGCC (((.(((....))).))) are -35.5 kcal/mol and 63 °C.
Taken in the same sequence, the figures for GGCTACGAAAGTACCGCC ((((((....)))..))) were -23.1 kcal/mol and 48.4 °C.
In the same order, the values of GGCTACGAAAGTACGGCC ((((((....)))..))) are -23.9 kcal/mol and 46.5 °C.
For the sequence GGCTACGAAAGTAGCGCC ((((((....)))..))), in series [1], the folding enthalpy is -9.93 kcal/mol. Moreover, the Tm in series [2] is 55.7 °C.
In the same order, the values of GGCTACGCGAAAGCGGCC (((..(((....)))))) are -17.2 kcal/mol and 56.9 °C.
In the same order, the values of GGCTACGGAAACATAGCC (((((.(....).))))) are -28.8 kcal/mol and 43.8 °C.
Taken in the same sequence, the figures for GGCTACGGAAACGTAACC ((.((((....)))).)) were -26.2 kcal/mol and 42.1 °C.
With GGCTAGGCGAAAGCCGCC (((..(((....)))))), the folding enthalpy in series [1] is -15 kcal/mol. The Tm in series [2] stood at 60.8 °C.
In the same order, the values of GGCTAGGGAAACCTGGCC (((.(((....))).))) are -44.8 kcal/mol and 55.5 °C.
In the same order, the values of GGCTAGGGAAACTTAGCC (((((.(....).))))) are -37.1 kcal/mol and 49.4 °C.
Taken in the same sequence, the figures for GGCTATACGAAAGTAGCC (((..(((....)))))) were -32.6 kcal/mol and 48.7 °C.
Turning to GGCTCACGAAAGTGGCC (((.(((....)))))), in series [1], the folding enthalpy was -26.3 kcal/mol. Further, the Tm in series [2] worked out at 56.6 °C.
Taken in the same sequence, the figures for GGCTCAGGAAACCGAGCC (((((.(....).))))) were -49.1 kcal/mol and 54.5 °C.
In the case of GGCTCATCGAAAGATGCC (((..(((....)))))), the folding enthalpy in series [1] was -13.3 kcal/mol. Further, the Tm in series [2] stood at 37.5 °C.
Taken in the same sequence, the figures for GGCTCCGAAAGGAACGCC ((((((....)))..))) were -21 kcal/mol and 50.5 °C.
In the same order, the values of GGCTCCGAAAGGAAGGCC ((((((....)))..))) are -29.7 kcal/mol and 52.6 °C.
Taken in the same sequence, the figures for GGCTCCGAAAGGACGCC ((((((....))).))) were -29.1 kcal/mol and 59.9 °C.
With GGCTCCGCGAAAGCGGCC (((..(((....)))))), the folding enthalpy in series [1] was -8.55 kcal/mol. Also, the Tm in series [2] is 41.4 °C.
In the same order, the values of GGCTCGCCGAAAGGCGCC (((..(((....)))))) are -6.98 kcal/mol and 35.7 °C.
Taken in the same sequence, the figures for GGCTCGGGAAACCGAACC ((.((((....)))).)) were -29.7 kcal/mol and 48.8 °C.
In the case of GGCTCTACGAAAGTAGCC (((..(((....)))))), the folding enthalpy in series [1] is -17.1 kcal/mol. For the same sequence, the Tm in series [2] is 40.1 °C.
Taken in the same sequence, the figures for GGCTCTCCGAAAGGAGCC (((..(((....)))))) were -15 kcal/mol and 49 °C.
